pIC50, pKi: −log10 of the molar value. The source made the active and inactive calls. The rule behind the calls is not given here.
Legend:
[1] = target: T1, C-X-C chemokine receptor type 2 (Homo sapiens, UniProt P25025); test: Antagonist activity at CXCR2 (unknown origin) expressed in U2OS cells cotransfected with beta-arrestin/TEV protease fusion protein and beta-lactamase assessed as inhibition of CXCL8-induced beta arrestin2 recruitment preincubated for 30 mins followed by CXCL8 stimulation and measured after 5 hrs by FRET based fluorescence/Tango assay; assay type: cell-based
T1 sequence (P25025 whole entry): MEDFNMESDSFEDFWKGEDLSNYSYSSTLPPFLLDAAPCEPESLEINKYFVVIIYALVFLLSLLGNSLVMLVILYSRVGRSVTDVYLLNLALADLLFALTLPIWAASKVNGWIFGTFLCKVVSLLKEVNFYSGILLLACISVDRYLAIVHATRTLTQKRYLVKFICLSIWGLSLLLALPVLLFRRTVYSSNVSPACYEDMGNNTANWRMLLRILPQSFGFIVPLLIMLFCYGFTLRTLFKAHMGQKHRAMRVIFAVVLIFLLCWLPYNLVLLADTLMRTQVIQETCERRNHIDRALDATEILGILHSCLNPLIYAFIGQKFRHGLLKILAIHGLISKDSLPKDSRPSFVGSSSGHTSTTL

Translocator protein [2] = target: T2, Translocator protein (Homo sapiens, UniProt P30536); test: Inhibition of PBR (unknown origin) at 10 uM by radioligand binding assay relative to control
Outline: (§1)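 Primary radioligand binding screen across 50 GPCRs at a single concentration of 10 μM. Compounds with ≥50% inhibition went on to secondary binding.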

[3] = target: T3, Alpha-2A adrenergic receptor (Homo sapiens) (UniProt P08913); test: Inhibition of alpha 2a-adrenergic receptor (unknown origin) at 10 uM by radioligand binding assay relative to control; outline: as §1
T3 sequence (whole entry): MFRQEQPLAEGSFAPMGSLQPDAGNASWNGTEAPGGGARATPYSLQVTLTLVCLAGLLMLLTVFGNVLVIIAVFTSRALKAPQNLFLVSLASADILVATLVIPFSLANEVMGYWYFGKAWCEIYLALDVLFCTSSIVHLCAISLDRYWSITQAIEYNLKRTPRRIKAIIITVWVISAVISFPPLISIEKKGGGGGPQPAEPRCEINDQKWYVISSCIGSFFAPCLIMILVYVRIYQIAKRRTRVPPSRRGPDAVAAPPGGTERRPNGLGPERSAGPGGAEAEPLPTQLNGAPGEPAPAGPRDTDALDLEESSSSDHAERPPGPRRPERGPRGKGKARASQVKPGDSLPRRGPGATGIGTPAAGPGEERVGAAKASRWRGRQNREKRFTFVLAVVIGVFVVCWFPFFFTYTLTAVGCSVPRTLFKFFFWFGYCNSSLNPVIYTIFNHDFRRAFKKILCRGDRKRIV

Translocator protein [4] = target: T2, Translocator protein; test: Inhibition of PBR (unknown origin) by radioligand binding assay
Outline: (§2)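 Secondary radioligand binding assay determining equilibrium binding affinity (Ki).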

[5] = target: T4, Alpha-2A adrenergic receptor (Homo sapiens, UniProt P08913); test: Inhibition of alpha 2a-adrenergic receptor (unknown origin) by radioligand binding assay; outline: as §2
T4 sequence (P08913 whole entry): T3 sequence (whole entry)

[6] = target: T5, C-X-C chemokine receptor type 2 (Homo sapiens) (UniProt P25025); test: Antagonist activity at CXCR2 (unknown origin) expressed in HEK293T cells cotransfected with GFP and p22F assessed as inhibition of CXCL8-reduced cAMP production at 10 uM incubated for 10 mins followed by CXCL8 stimulation and measured after 10 mins by luminescence based assay; assay type: functional, cell-based; details: time 20.0 min
T5 sequence (whole entry): T1 sequence (P25025 whole entry)
Outline: (§3)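 293T-CXCR2-GFP-p22F cells express a cAMP-sensitive firefly luciferase. They were seeded at 30000 cells/well overnight in CO2-independent medium with 10% FBS, then incubated with 1% cAMP reagent for 2 h at 37 °C. Cells were pretreated with compound for 10 min, given CXCL8 (50 nM) for 10 min, then stimulated with forskolin (50 μM) until maximal signal (~80 min). Luminescence read-out.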

[7] = target: T5, C-X-C chemokine receptor type 2 (Homo sapiens); test: Antagonist activity at CXCR2 (unknown origin) expressed in HEK293T cells cotransfected with GFP assessed as inhibition of CXCL8-induced ERK1/2 phosphorylation pretreated at 10 to 30 uM followed by treated with CXCL8 by immunoblot assay; assay type: cell-based; details: dose 10-30 µM
Outline: (§4)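 293T-CXCR2-GFP cells (5 x 10^5/well) were attached overnight, treated with compounds and lysed in RIPA buffer with protease/phosphatase inhibitors. Lysates were normalized by BCA and resolved on 10% SDS-PAGE. Blots were probed overnight at 4 °C with antibodies (1:500-1:1000) to p-ERK1/2, p-JNK, p-cJUN or p-p38, then with a fluorescent secondary antibody, and imaged by infrared imaging.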

[8] = target: T5, C-X-C chemokine receptor type 2 (Homo sapiens); test: Antagonist activity at CXCR2 (unknown origin) expressed in HEK293T cells cotransfected with GFP assessed as inhibition of CXCL8-induced p38 phosphorylation at 10 to 30 uM post CXCL8 treatment by immunoblot assay; assay type: cell-based; details: dose 10-30 µM; outline: as §4
[9] = target: T5, C-X-C chemokine receptor type 2 (Homo sapiens); test: Antagonist activity at CXCR2 (unknown origin) expressed in HEK293T cells cotransfected with GFP assessed as inhibition of CXCL8-induced JNK phosphorylation at 10 to 30 uM post CXCL8 treatment by immunoblot assay; assay type: cell-based; details: dose 10-30 µM; outline: as §4
[10] = target: T5, C-X-C chemokine receptor type 2 (Homo sapiens); test: Antagonist activity at CXCR2 (unknown origin) expressed in HEK293T cells cotransfected with GFP assessed as inhibition of CXCL8-induced cJUN phosphorylation at 10 to 30 uM post CXCL8 treatment by immunoblot assay; assay type: cell-based; details: dose 10-30 µM; outline: as §4
[11] = target: T5, C-X-C chemokine receptor type 2 (Homo sapiens); test: Antagonist activity at CXCR2 (unknown origin) expressed in HEK293T cells cotransfected with GFP assessed as inhibition of CXCL8-induced AKT phosphorylation at 10 to 30 uM post CXCL8 treatment by immunoblot assay; assay type: cell-based; details: dose 10-30 µM
U2OS = test: Antimigratory activity against human U2OS cells overexpressing CXCR2/bla assessed as reduction in CXCL8-mediated wound closure at 10 uM incubated for 20 mins followed by CXCL8 stimulation and measured after 24 hrs by Giemsa staining based scratch wound healing assay; assay type: functional, cell-based; details: time 24.3 hrs
Outline: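 CXCR2-bla U2OS cells were seeded at 35000/well in DMEM with 1% FBS overnight and scratched with a pipette tip. Compounds (10 μM) were added for 20 min, then CXCL8 (60 nM) for 24 h; unstimulated wells served as control. Cells were methanol-fixed, Giemsa-stained and imaged by transmitted light. Two independent experiments were run in duplicate.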

SK-OV-3 [12] = test: Inhibition of colony formation in human SK-OV-3 cells at 8.9 to 20 uM incubated for 7 to 10 days in presence of doxorubicin by crystal violet staining based assay; assay type: functional, cell-based; details: dose 8.9-20 µM, time 7-10 day
Outline: (§5)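 Colony formation: cells were seeded at 300/well, attached overnight, then treated with compounds for 7-10 days until colonies formed in DMSO wells. Colonies were stained with 0.05% crystal violet for 30 min and washed with water.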

[13] = target: C-X-C chemokine receptor type 4 (Homo sapiens, UniProt P61073); test: Antagonist activity at CXCR4 (unknown origin) expressed in U2OS cells cotransfected with beta-arrestin/TEV protease fusion protein and beta-lactamase assessed as inhibition of SDF1-alpha-induced beta arrestin2 recruitment preincubated for 30 mins followed by SDF1-alpha stimulation and measured after 5 hrs by FRET based fluorescence/Tango assay
[14] = target: T5, C-X-C chemokine receptor type 2 (Homo sapiens); test: Antagonist activity at CXCR2 (unknown origin) expressed in HEK293T cells cotransfected with GFP and p22F assessed as inhibition of […] at 30 uM incubated at 37 degC for 30 min and at room temperature for 30 min by fluorescence based assay; assay type: functional, cell-based; details: time 60.0 min
Outline: (§6)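 293T-CXCR2-GFP cells were seeded at 30000 cells/well and loaded next day with Fluo-4 NW dye plus probenecid ([…] final). Loading was 30 min at 37 °C, then 30 min at room temperature, protected from light. Compound and CXCL8 (300 nM, by injector) were added. Fluorescence was read immediately (ex 490/em 535 nm) and normalized to the pre-stimulation baseline.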

[15] = target: T5, C-X-C chemokine receptor type 2 (Homo sapiens); test: Antagonist activity at CXCR2 (unknown origin) expressed in U2OS cells cotransfected with beta-arrestin/TEV protease fusion protein and beta-lactamase assessed as inhibition of CXCL8-induced beta arrestin2 recruitment at 10 uM preincubated for 30 mins followed by CXCL8 stimulation and measured after 5 hrs by FRET based fluorescence/Tango assay relative to control; assay type: cell-based
Outline: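 Tango assay: CXCR2-bla or CXCR4-bla U2OS cells were seeded at 11000/well for 24 h in DMEM with 1% dialyzed FBS. Cells were pretreated with inhibitor for 30 min, then given CXCL8 (12 nM; CXCR2) or SDF-1α (60 nM; CXCR4) for 5 h at 37 °C. […] IC50 is the mean±SD of ≥3 independent experiments.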

SK-OV-3 [16] = test: Inhibition of colony formation in human SK-OV-3 cells at 38 nM incubated for 7 to 10 days by crystal violet staining based assay; assay type: functional, cell-based; details: time 7-10 day; outline: as §5
[17] = target: T6, 5-hydroxytryptamine receptor 2B (Homo sapiens, UniProt P41595); test: Inhibition of 5-HT2B (unknown origin) at 10 uM by radioligand binding assay relative to control; outline: as §1
[18] = target: T6, 5-hydroxytryptamine receptor 2B; test: Inhibition of 5-HT2B (unknown origin) by radioligand binding assay; outline: as §2
[19] = target: T1, C-X-C chemokine receptor type 2; test: Inhibition of CXCR2 (unknown origin) expressed in HEK293T cells cotransfected with GFP-p22F assessed as reduction in IL-8-induced cAMP incubated for 10 mins followed by IL-8 stimulation and measured after 10 mins by luminescence based assay; assay type: functional, cell-based; outline: as §3
[20] = target: T5, C-X-C chemokine receptor type 2 (Homo sapiens); test: Antagonist activity at CXCR2 (unknown origin) expressed in HEK293T cells cotransfected with GFP and p22F assessed as inhibition of CXCL8-reduced cAMP production at 5 uM incubated for 10 mins followed by CXCL8 stimulation and measured after 10 mins by luminescence based assay; assay type: functional, cell-based; details: filed as antagonist, time 20.0 min; outline: as §3
[21] = target: T5, C-X-C chemokine receptor type 2 (Homo sapiens); test: Antagonist activity at CXCR2 (unknown origin) expressed in HEK293T cells cotransfected with GFP and p22F assessed as inhibition of […] at 15 uM incubated at 37 degC for 30 min and at room temperature for 30 min by fluorescence based assay; assay type: functional, cell-based; details: filed as antagonist, time 60.0 min; outline: as §6
[22] = target: T5, C-X-C chemokine receptor type 2 (Homo sapiens); test: Antagonist activity at CXCR2 (unknown origin) expressed in HEK293T cells cotransfected with GFP assessed as inhibition of CXCL8-induced ERK1/2 phosphorylation pretreated at 10 uM followed by treated with CXCL8 by immunoblot assay; assay type: cell-based; details: filed as antagonist; outline: as §4
[23] = target: T5, C-X-C chemokine receptor type 2 (Homo sapiens); test: Antagonist activity at CXCR2 (unknown origin) expressed in HEK293T cells cotransfected with GFP assessed as inhibition of CXCL8-induced p38 phosphorylation at 10 uM post CXCL8 treatment by immunoblot assay; assay type: cell-based; outline: as §4
[24] = target: T5, C-X-C chemokine receptor type 2 (Homo sapiens); test: Antagonist activity at CXCR2 (unknown origin) expressed in HEK293T cells cotransfected with GFP assessed as inhibition of CXCL8-induced JNK phosphorylation at 10 uM post CXCL8 treatment by immunoblot assay; assay type: cell-based; outline: as §4
[25] = target: T5, C-X-C chemokine receptor type 2 (Homo sapiens); test: Antagonist activity at CXCR2 (unknown origin) expressed in HEK293T cells cotransfected with GFP assessed as inhibition of CXCL8-induced cJUN phosphorylation at 10 uM post CXCL8 treatment by immunoblot assay; assay type: cell-based; outline: as §4
[26] = target: T5, C-X-C chemokine receptor type 2 (Homo sapiens); test: Antagonist activity at CXCR2 (unknown origin) expressed in HEK293T cells cotransfected with GFP assessed as inhibition of CXCL8-induced AKT phosphorylation at 10 uM post CXCL8 treatment by immunoblot assay; assay type: cell-based

Chain of C-X-C chemokine receptor type 4 (P61073 whole entry, the tested form may be a part): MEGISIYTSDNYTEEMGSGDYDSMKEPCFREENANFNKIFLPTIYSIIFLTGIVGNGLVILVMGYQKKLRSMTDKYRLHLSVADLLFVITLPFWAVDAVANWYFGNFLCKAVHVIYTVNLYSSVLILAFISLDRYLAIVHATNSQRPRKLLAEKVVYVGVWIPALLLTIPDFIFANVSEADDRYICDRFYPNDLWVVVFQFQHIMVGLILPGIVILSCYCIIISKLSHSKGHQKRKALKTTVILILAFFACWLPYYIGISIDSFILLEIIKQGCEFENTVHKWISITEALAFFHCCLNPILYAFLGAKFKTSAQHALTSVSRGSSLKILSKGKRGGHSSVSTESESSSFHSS
T2 sequence (P30536 whole entry): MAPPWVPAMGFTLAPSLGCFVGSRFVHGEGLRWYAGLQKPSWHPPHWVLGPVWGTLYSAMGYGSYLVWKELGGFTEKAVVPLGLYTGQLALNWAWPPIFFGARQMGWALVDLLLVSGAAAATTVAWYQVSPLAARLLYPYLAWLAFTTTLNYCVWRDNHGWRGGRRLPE
T6 sequence (P41595 whole entry): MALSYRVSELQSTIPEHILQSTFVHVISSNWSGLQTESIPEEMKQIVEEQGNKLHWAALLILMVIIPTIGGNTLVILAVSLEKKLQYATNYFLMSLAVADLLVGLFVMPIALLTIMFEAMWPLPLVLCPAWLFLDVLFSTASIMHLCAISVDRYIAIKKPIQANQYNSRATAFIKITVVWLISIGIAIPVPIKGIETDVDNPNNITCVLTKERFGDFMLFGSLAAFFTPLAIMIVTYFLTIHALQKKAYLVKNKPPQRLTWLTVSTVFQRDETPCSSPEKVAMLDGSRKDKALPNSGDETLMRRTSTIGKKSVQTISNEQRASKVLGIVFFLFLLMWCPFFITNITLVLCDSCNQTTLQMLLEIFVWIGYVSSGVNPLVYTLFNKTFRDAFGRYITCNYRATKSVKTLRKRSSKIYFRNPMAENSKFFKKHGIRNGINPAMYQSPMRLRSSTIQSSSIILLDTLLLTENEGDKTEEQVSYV

Compound	pIC50 [1]	inhibition (Translocator protein [2]) [%]	inhibition [3] [%]	pKi (Translocator protein [4])	pKi [5]	Activity [6]	Activity ([7]; filed as antagonist)	Activity [8]	Activity [9]	Activity [10]	Activity [11]	inhibition (U2OS)	inhibition (SK-OV-3 [12])	pIC50 [13]	Activity [14]	also measured
C[C@@H](NC(=S)Nc1sc2c(c1C(=O)OC(C)(C)C)CCOC2)c1ccccc1	5.80	64	59	< 5.00	< 5.00	inactive	Active	inactive	inactive	inactive	inactive	Active	Active	< 4.52	–	–
CC(C)(C)OC(=O)c1c(NC(=S)Nc2ccc(F)cc2)sc2c1CCOC2	5.96	–	–	–	–	inactive	Active	inactive	inactive	inactive	inactive	Active	Active	< 4.52	inactive	inhibition [15]: 87%
COc1cccc2c1C(=O)c1c(O)c3c(c(O)c1C2=O)C[C@@](O)(C(=O)CO)C[C@@H]3O[C@H]1C[C@H](N)[C@H](O)[C@H](C)O1	–	–	–	–	–	–	–	–	–	–	–	–	–	–	–	inhibition (SK-OV-3 [16]): inactive
CC1COCc2sc(NC(=S)Nc3ccccc3)c(C(=O)OC(C)(C)C)c21 (stereo not drawn)	5.77	63.1	55.2	5.40	< 5.00	–	–	–	–	–	–	–	Active	< 4.82	–	inhibition [17]: 58%; pKi [18]: < 5.00
CSc1nnc2n(-c3ccccc3)c(=O)c3c4c(sc3n12)CCC[C@H]4C	–	–	–	–	–	–	–	–	–	–	–	–	–	–	inactive	pIC50 [19]: 5.11; Activity ([6]; filed as antagonist): Active; Activity [7]: inactive
N#Cc1ccc(NC(=O)Nc2ccccc2Br)c2nn[nH]c12	–	–	–	–	–	–	–	–	–	–	–	Active	–	–	–	Activity [20]: Active; Activity [21]: Active; Activity [22]: Active; Activity [23]: inactive; Activity [24]: inactive; Activity [25]: inactive; Activity [26]: inactive

Reference: ChEMBL document CHEMBL4765436, “Discovery, structure-activity relationship study and biological evaluation of 2-thioureidothiophene-3-carboxylates as a novel class of C-X-C chemokine receptor 2 (CXCR2) antagonists” (Eur J Med Chem, 2020)
